Activity calls are given as the source filed them.
Columns and labels:
[1] = molecular target: Mu-type opioid receptor (Mus musculus) (UniProt P42866); test: Antagonist activity at mouse mu opioid receptor expressed in CHO cell membrane assessed as reduction in DAMGO-induced […]-GTPgammaS binding by measuring maximal efficacy incubated for 1.5 hrs by liquid scintillation counting method relative to control; type: functional, cell membranes
Outline: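 [³⁵S]GTPγS binding. Membranes (10 μg protein) from CHO cells expressing MOR, KOR or DOR. Buffer TME (50 mM Tris, 3 mM MgCl₂, 0.2 mM EGTA, pH 7.4) with 100 mM NaCl, 20 μM GDP and 0.1 nM [³⁵S]GTPγS. Test compound at varying concentrations. Incubation 1.5 h at 30 °C. Nonspecific binding with 20 μM unlabeled GTPγS. Reference full agonist at 3 μM: DAMGO (MOR), U50488H (KOR), SNC80 (DOR). Filtration, then scintillation counting. Duplicates, at least three repeats.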

[2] = molecular target: Delta-type opioid receptor (Homo sapiens, UniProt P41143); test: Binding affinity to human delta opioid receptor in presence of SNC80 incubated for 1.5 hrs by competitive radioligand binding assay
Outline: (§1)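 Competition binding. Membranes (30 μg protein) from CHO cells with mouse MOR or KOR, or human DOR. Incubated with radioligand and varying test concentrations in TME buffer, pH 7.4, 1.5 h at 30 °C. Filtration harvest. Nonspecific binding defined with 5 μM naltrexone (MOR), U50,488 (KOR) or SNC80 (DOR). IC₅₀ by nonlinear regression, converted to Ki by Cheng-Prusoff. Selectivity ratios taken from these Ki values. At least three independent experiments.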

[3] = Selectivity index, ratio of Ki for binding affinity to human delta opioid receptor to Ki for binding affinity to mouse mu opioid receptor; outline: as §1
[4] = molecular target: Kappa-type opioid receptor (Mus musculus, UniProt P33534); test: Binding affinity to mouse kappa opioid receptor expressed in CHO cells in presence of U50488 incubated for 1.5 hrs by competitive radioligand binding assay; type: cell-based; outline: as §1
Mu-type opioid receptor [5] = molecular target: T1, Mu-type opioid receptor (Mus musculus, UniProt P42866); test: Binding affinity to mouse mu opioid receptor expressed in CHO cells in presence of naltrexone incubated for 1.5 hrs by competitive radioligand binding assay; type: cell-based; outline: as §1
Mus musculus [6] = organism: Mus musculus; test: Selectivity index, ratio of Ki for binding affinity to mouse kappa opioid receptor to Ki for binding affinity to mouse mu opioid receptor; outline: as §1
Mus musculus [7] = test: Antinociceptive activity against Swiss Webster mouse assessed as tail withdrawal latency from warm water by measuring maximum possible effect at 10 mg/kg, sc measured after 20 mins by warm water tail immersion assay; type: functional
Outline: (§2)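 Male Swiss Webster mice, 5–8 weeks, 25–35 g, 6 per group. Tail immersed (distal third) in water at 56 ± 0.1 °C. Mice included only with baseline latency 2–4 s. Compound 10 mg/kg s.c.; in the challenge arm it was given 5 min before morphine 10 mg/kg s.c. Latency read 20 min after injection, 10-s cutoff. %MPE = (test − control)/(10 − control) × 100. Dunnett-corrected one-way ANOVA.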

Mu-type opioid receptor [8] = molecular target: T1, Mu-type opioid receptor; test: Antagonist activity at mouse mu opioid receptor expressed in CHO cell membrane assessed as reduction in DAMGO-induced […]-GTPgammaS binding incubated for 1.5 hrs by liquid scintillation counting method; type: functional, cell membranes
Mus musculus [9] = test: Antinociceptive activity against sc dosed Swiss Webster mouse model assessed as effect on morphine induced antinociception by measuring tail withdrawal latency from warm water incubated for 5 mins followed by morphine addition measured after 20 mins by warm water tail immersion assay; type: functional; details: time 25.0 min; outline: as §2

Structure (SMILES)	Emax [1]	Ki [2]	Ratio Ki [3]	Ki [4]	Ki (Mu-type opioid receptor [5])	Ratio Ki (Mus musculus [6])	MPE (Mus musculus [7])	EC50 (Mu-type opioid receptor [8])	Activity (Mus musculus [9])	Activity (Mus musculus [7])
O=C(Cc1ncc[nH]1)N[C@H]1CC[C@@]2(O)[C@H]3Cc4ccc(O)c5c4[C@@]2(CCN3CC2CC2)[C@H]1O5	19.2%	17.7 nM	21	3.45 nM	0.83 nM	4	36.9%	1.81 nM		
O=C(N[C@H]1CC[C@@]2(O)[C@H]3Cc4ccc(O)c5c4[C@@]2(CCN3CC2CC2)[C@H]1O5)c1cn[nH]c1	23.1%	37.5 nM	64	4.7 nM	0.59 nM	8		1.24 nM	inactive	inactive
O=C(N[C@H]1CC[C@@]2(O)[C@H]3Cc4ccc(O)c5c4[C@@]2(CCN3CC2CC2)[C@H]1O5)c1cnc[nH]1	20.7%	32.5 nM	29	2.76 nM	1.11 nM	2		4.42 nM	inactive	inactive
O=C(CCc1ncc[nH]1)N[C@H]1CC[C@@]2(O)[C@H]3Cc4ccc(O)c5c4[C@@]2(CCN3CC2CC2)[C@H]1O5	21.7%	3.94 nM	6	0.79 nM	0.69 nM	1		4.26 nM	inactive	inactive
O=C(CCc1cnc[nH]1)N[C@H]1CC[C@@]2(O)[C@H]3Cc4ccc(O)c5c4[C@@]2(CCN3CC2CC2)[C@H]1O5	25.4%	21.5 nM	106	1.21 nM	0.2 nM	6		9.47 nM	inactive	inactive
O=C(CCc1cc[nH]n1)N[C@@H]1CC[C@@]2(O)[C@H]3Cc4ccc(O)c5c4[C@@]2(CCN3CC2CC2)[C@H]1O5	13.2%	42.2 nM	202	2 nM	0.21 nM	10		2.76 nM	inactive	inactive
O=C(Cc1cnc[nH]1)N[C@@H]1CC[C@@]2(O)[C@H]3Cc4ccc(O)c5c4[C@@]2(CCN3CC2CC2)[C@H]1O5	20.9%	74.5 nM	91	4.82 nM	0.82 nM	6		4.64 nM	inactive	inactive
O=C(CCc1cn[nH]c1)N[C@@H]1CC[C@@]2(O)[C@H]3Cc4ccc(O)c5c4[C@@]2(CCN3CC2CC2)[C@H]1O5	10.7%	97.8 nM	322	12.3 nM	0.3 nM	40		4.28 nM	inactive	inactive
O=C(CCc1cc[nH]n1)N[C@H]1CC[C@@]2(O)[C@H]3Cc4ccc(O)c5c4[C@@]2(CCN3CC2CC2)[C@H]1O5	22.2%	217 nM	433	2.75 nM	0.5 nM	6		4.22 nM	inactive	inactive
O=C(CCc1cn[nH]c1)N[C@H]1CC[C@@]2(O)[C@H]3Cc4ccc(O)c5c4[C@@]2(CCN3CC2CC2)[C@H]1O5	14.2%	91.2 nM	83	39.5 nM	1.09 nM	36		12.3 nM	inactive	inactive
O=C(Cc1cnc[nH]1)N[C@H]1CC[C@@]2(O)[C@H]3Cc4ccc(O)c5c4[C@@]2(CCN3CC2CC2)[C@H]1O5	21%	79.4 nM	59	3.57 nM	1.34 nM	3		3.61 nM	inactive	inactive
O=C(CCc1ncc[nH]1)N[C@@H]1CC[C@@]2(O)[C@H]3Cc4ccc(O)c5c4[C@@]2(CCN3CC2CC2)[C@H]1O5	17.7%	55.8 nM	99	0.57 nM	0.57 nM	1		1.24 nM	inactive	inactive
O=C(N[C@H]1CC[C@@]2(O)[C@H]3Cc4ccc(O)c5c4[C@@]2(CCN3CC2CC2)[C@H]1O5)c1cc[nH]n1	19.6%	21.2 nM	35	1.05 nM	0.61 nM	2		2.33 nM	inactive	inactive
O=C(N[C@@H]1CC[C@@]2(O)[C@H]3Cc4ccc(O)c5c4[C@@]2(CCN3CC2CC2)[C@H]1O5)c1cn[nH]c1	16.3%	46.8 nM	72	2.51 nM	0.65 nM	4		1.77 nM	inactive	inactive
O=C(N[C@@H]1CC[C@@]2(O)[C@H]3Cc4ccc(O)c5c4[C@@]2(CCN3CC2CC2)[C@H]1O5)c1cc[nH]n1	10.9%	14.5 nM	52	0.95 nM	0.28 nM	3		1.83 nM	inactive	inactive
O=C(CCc1cnc[nH]1)N[C@@H]1CC[C@@]2(O)[C@H]3Cc4ccc(O)c5c4[C@@]2(CCN3CC2CC2)[C@H]1O5	15.7%	35.5 nM	60	1.8 nM	0.6 nM	3		3.19 nM	inactive	inactive
O=C(Cc1cc[nH]n1)N[C@@H]1CC[C@@]2(O)[C@H]3Cc4ccc(O)c5c4[C@@]2(CCN3CC2CC2)[C@H]1O5	20.4%	36.8 nM	186	5.05 nM	0.2 nM	26	39.3%	2.5 nM	inactive	
